Key:
[1] = molecular target: T1, Polyunsaturated fatty acid 5-lipoxygenase (Homo sapiens, UniProt P09917); assay: Inhibition of recombinant human 5-LO expressed in Escherichia coli BL21 using arachidonic acid as substrate assessed as formation of LTB4, 5(S),12(S)-DiHETE, 5-H(p)ETE preincubated for 5 to 10 mins followed by substrate addition measured after 10 mins by HPLC
T1 sequence (P09917 whole entry): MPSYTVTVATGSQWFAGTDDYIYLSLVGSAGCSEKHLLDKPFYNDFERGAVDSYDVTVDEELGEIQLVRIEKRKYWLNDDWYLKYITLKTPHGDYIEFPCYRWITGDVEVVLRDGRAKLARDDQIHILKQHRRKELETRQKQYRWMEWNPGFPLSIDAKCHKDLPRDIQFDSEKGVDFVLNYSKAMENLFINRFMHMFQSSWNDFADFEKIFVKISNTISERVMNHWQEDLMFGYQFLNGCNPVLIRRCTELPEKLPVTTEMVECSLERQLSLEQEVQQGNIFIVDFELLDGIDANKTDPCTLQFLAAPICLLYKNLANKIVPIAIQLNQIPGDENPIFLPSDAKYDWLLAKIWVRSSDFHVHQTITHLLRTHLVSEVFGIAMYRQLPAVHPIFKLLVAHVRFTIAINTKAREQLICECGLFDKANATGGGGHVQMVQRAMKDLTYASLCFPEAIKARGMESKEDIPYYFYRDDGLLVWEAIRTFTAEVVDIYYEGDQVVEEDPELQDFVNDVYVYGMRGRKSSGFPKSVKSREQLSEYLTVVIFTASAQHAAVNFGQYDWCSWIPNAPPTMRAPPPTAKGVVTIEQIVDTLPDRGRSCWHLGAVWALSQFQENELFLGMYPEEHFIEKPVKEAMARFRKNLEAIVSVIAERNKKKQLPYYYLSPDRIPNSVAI

[2] = molecular target: T2, Prostaglandin E synthase (Homo sapiens, UniProt O14684); assay: Inhibition of mPGES-1 in microsomal membranes isolated from interleukin-1beta-stimulated human A549 cells using PGH2 as substrate assessed as PGE2 formation preincubated for 15 mins followed by substrate addition measured after 1 min by RP-HPLC analysis; format: cell membranes
T2 sequence (O14684 whole entry): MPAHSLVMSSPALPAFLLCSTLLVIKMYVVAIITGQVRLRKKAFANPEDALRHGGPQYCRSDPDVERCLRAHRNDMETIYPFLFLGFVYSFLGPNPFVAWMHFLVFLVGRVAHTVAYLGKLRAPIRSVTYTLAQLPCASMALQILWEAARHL
In short: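 A549 cells kept 16 h in DMEM with 2% FCS, then 1 ng/ml IL-1β for 72 h. Cells homogenized and sonicated, microsomes obtained by centrifugation at 10,000 × g then 174,000 × g. Microsomes in 0.1 M potassium phosphate pH 7.4 with 2.5 mM glutathione, preincubated 15 min with compound or 0.3% DMSO. 20 µM PGH₂ (final) for 1 min at 4 °C. Stopped with FeCl₂/citric acid containing 11β-PGE₂, solid-phase extraction, RP-HPLC with UV at 195 nm.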

[3] = test system: Jurkat; assay: Cytotoxicity against human Jurkat cells assessed as induction of cell death after 48 hrs by MTT assay; format: functional, cell-based
In short: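 Jurkat T cells grown in RPMI 1640 with 10% heat-inactivated FCS, 10 mM HEPES, penicillin/streptomycin at 37 °C, 5% CO₂. Seeded at 2 × 10⁴ per well. Compounds or 0.3% DMSO vehicle added for 48 h. MTT then added until blue staining, cells lysed overnight in 10% SDS/20 mM HCl, absorbance read at 570 nm. Three to four independent experiments.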

[4] = molecular target: T1, Polyunsaturated fatty acid 5-lipoxygenase; assay: Inhibition of 5-LO in ionophore A23187-stimulated human PMNL using arachidonic acid as substrate assessed as formation of LTB4, 5(S),12(S)-DiHETE, 5-H(p)ETE preincubated for 15 mins followed by substrate and ionophore addition measured after 10 mins by HPLC analysis
[5] = molecular target: T1, Polyunsaturated fatty acid 5-lipoxygenase; assay: Inhibition of recombinant human 5-LO expressed in Escherichia coli BL21 using arachidonic acid as substrate assessed as formation of all-trans isomer of LTB4, 5-H(P)ETE preincubated for 5 to 10 mins followed by substrate addition measured after 10 mins by HPLC analysis
[6] = molecular target: Prostaglandin G/H synthase 1 (Homo sapiens, UniProt P23219); assay: Inhibition of COX-1 in human platelet using arachidonic acid as substrate assessed as formation of 12-HHT preincubated for 10 mins followed by substrate addition measured after 5 mins by HPLC analysis
Chain of Prostaglandin G/H synthase 1 (P23219 whole entry): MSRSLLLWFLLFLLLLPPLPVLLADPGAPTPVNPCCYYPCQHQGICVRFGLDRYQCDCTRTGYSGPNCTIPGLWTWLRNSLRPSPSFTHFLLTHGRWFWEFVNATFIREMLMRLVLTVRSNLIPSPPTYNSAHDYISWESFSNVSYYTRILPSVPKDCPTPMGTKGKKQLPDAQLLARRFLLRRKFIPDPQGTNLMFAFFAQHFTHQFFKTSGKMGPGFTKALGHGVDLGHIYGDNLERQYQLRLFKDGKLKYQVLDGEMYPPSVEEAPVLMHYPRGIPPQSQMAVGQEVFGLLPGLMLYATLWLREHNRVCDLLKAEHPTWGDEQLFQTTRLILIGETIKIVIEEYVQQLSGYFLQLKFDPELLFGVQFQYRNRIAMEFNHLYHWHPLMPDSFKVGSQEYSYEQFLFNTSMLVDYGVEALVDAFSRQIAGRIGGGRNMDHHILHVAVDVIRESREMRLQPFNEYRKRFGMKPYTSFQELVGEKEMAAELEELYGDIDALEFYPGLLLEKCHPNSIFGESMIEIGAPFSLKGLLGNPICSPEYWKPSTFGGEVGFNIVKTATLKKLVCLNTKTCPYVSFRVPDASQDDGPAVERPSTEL

[7] = molecular target: T1, Polyunsaturated fatty acid 5-lipoxygenase; assay: Inhibition of 5-LO in human PMNL using arachidonic acid as substrate preincubated for 10 mins followed by substrate addition measured after 10 mins by HPLC analysis

Q: For CC(C)C(=O)c1c(O)c([C@H](C2=C(O)C(C)(C)C(=O)C(C)(C)C2=O)C(C)C)c(O)c([C@H](C2=C(O)C(C)(C)C(=O)C(C)(C)C2=O)C(C)C)c1O [MYRTUCOMMULONE A], which IC50 [1] is on record?
A: The IC50 was 5 µM.

Q: What about the IC50 [2] of the same molecule?
A: Its IC50 is 1 µM.

Q: What about the EC50 [3] of the same molecule?
A: The EC50 was 2.4 µM.

Q: What about the IC50 [4] of the same molecule?
A: The IC50 was 3.2 µM.

Q: What about the IC50 [5] of the same molecule?
A: The IC50 was 15 µM.

Q: And the IC50 [6]?
A: Its IC50 is 17 µM.

Q: And the IC50 [7]?
A: The IC50 was 1.8 µM.

Source: ChEMBL document CHEMBL3608292, “Synthesis and biological evaluation of novel myrtucommulones and structural analogues that target mPGES-1 and 5-lipoxygenase” (Eur J Med Chem, 2015)
